Source: ChEMBL document CHEMBL1123263, “Alkylglycidic acids: potential new hypoglycemic agents” (J Med Chem, 1986)
Active and inactive are the calls of the source. The rule behind the calls is not given here.

What was measured:
[1] = system: Rattus norvegicus; test: Minimum effective concentration by rat glucose tolerance test (po); type: functional; conditions: read-out: MED
[2] = species: Rattus norvegicus; test: In vitro inhibition of palmitate oxidation; Inactive; type: functional
Summary of the method: (§1)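 In vitro assay in rat hemidiaphragm muscle, using [1-¹⁴C]palmitic acid as the labeled substrate. Read-out was inhibition of oxidation of the labeled palmitate.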

[3] = species: Rattus norvegicus; test: Compound was tested in vitro for inhibition of palmitate oxidation; Inactive; type: functional; summary of the method: as §1
[4] = system: Rattus norvegicus; test: Maximum lowering of blood glucose when 100 mg/kg of the drug administered orally was reported by rat glucose tolerance test; type: functional; conditions: route oral
[5] = species: Rattus norvegicus; test: Compound was tested in vitro for inhibition of palmitate oxidation; type: functional; conditions: for minimal effective concentration: Rattus norvegicus, read-out: MEC; summary of the method: as §1
[6] = species: Rattus norvegicus; test: In vitro inhibition of palmitate oxidation; type: functional; summary of the method: as §1
[7] = system: Rattus norvegicus; test: Minimum effective concentration by rat glucose tolerance test (po); Inactive; type: functional, organism-based
[8] = system: Rattus norvegicus; test: Maximum lowering of blood glucose when 100 mg/kg of the drug administered orally was reported by rat glucose tolerance test; Inactive; type: functional, organism-based; parameters: dose 100 mg/kg
[9] = system: Rattus norvegicus; test: Maximum lowering of blood glucose when 50 mg/kg of the drug administered orally was reported by rat glucose tolerance test; type: functional; conditions: route oral
[10] = system: Rattus norvegicus; test: Maximum lowering of blood glucose when 25 mg/kg of the drug administered orally was reported by rat glucose tolerance test; type: functional; conditions: route oral
[11] = system: Rattus norvegicus; test: Maximum lowering of blood glucose when 75 mg/kg of the drug administered orally was reported by rat glucose tolerance test; type: functional; conditions: route oral
[12] = system: Rattus norvegicus; test: Maximum lowering of blood glucose when 60 mg/kg of the drug administered orally was reported by rat glucose tolerance test; type: functional; conditions: route oral

CCCCCCCCCCCCCCC1(C(N)=O)CO1 (configuration not stated)
minimal effective dose [1]: 10 mg/kg | IC50 [2]: Not Active | MEC [3]: inactive | Max lowering [4]: 44%

CCCCCCCCCCCC1(C(=O)OC)CO1 (configuration not stated)
minimal effective concentration [5]: 2.5 µM | minimal effective dose [1]: 10 mg/kg | Max lowering [4]: 38% | IC50 ([6]; Rattus norvegicus): 7 µM

CCCCCCCCCCCCCCCCCCCCCCC1(C(=O)OC)CO1 (configuration not stated)
minimal effective dose [1]: 10 mg/kg | IC50 [2]: Not Active | MEC [3]: inactive | Max lowering [4]: 17%

COC(=O)C1(C)CO1 (configuration not stated)
MED [7]: inactive | Max lowering [8]: inactive | IC50 [2]: Not Active | MEC [3]: inactive

CCCCCCCCCCCCCCCCC1(C(=O)OC)CO1 (configuration not stated)
minimal effective concentration [5]: 10 µM | minimal effective dose [1]: 25 mg/kg | Max lowering [4]: 16% | IC50 ([6]; Rattus norvegicus): 100 µM

CCCCCCCCCCC1(C(=O)OC)CO1 (configuration not stated)
minimal effective concentration [5]: 0.5 µM | minimal effective dose [1]: 10 mg/kg | Max lowering [9]: 32% | IC50 ([6]; Rattus norvegicus): 5 µM

CCCCCCCCCCCCCCC1(C(=O)OC)OC1(C)C (configuration not stated)
MED [7]: inactive | Max lowering [8]: inactive | IC50 [2]: Not Active | MEC [3]: inactive

CCCCCCCCCCCCCC1(C(=O)OC)CO1 (configuration not stated)
minimal effective concentration [5]: 1 µM | minimal effective dose [1]: 5 mg/kg | Max lowering [4]: 37% | IC50 ([6]; Rattus norvegicus): 13 µM

CCCCCCC1(C(=O)OC)CO1 (configuration not stated)
minimal effective concentration [5]: 20 µM | minimal effective dose [1]: 10 mg/kg | Max lowering [4]: 30% | IC50 ([6]; Rattus norvegicus): 102 µM

CCCCCCCCCCC1(C(=O)OCC)OC1(C)C (configuration not stated)
MED [7]: inactive | Max lowering [8]: inactive | IC50 [2]: Not Active | MEC [3]: inactive

COC(=O)C1(CCCCCCCCCCc2ccccc2)CO1 (configuration not stated)
Max lowering [10]: 36% | minimal effective dose [1]: 10 mg/kg

CCCCCCCCCCCCCCC1(CO)CO1 (configuration not stated)
MED [7]: inactive | Max lowering [8]: inactive | IC50 [2]: Not Active | MEC [3]: inactive

CCCCCCCCCCCCCCC1(C(=O)N(C)C)CO1 (configuration not stated)
minimal effective dose [1]: 25 mg/kg | IC50 [2]: Not Active | MEC [3]: inactive | Max lowering [4]: 19%

CCCCCCCCCCCCCCC1(CC(C(=O)OC)C(=O)OC)CO1 (configuration not stated)
MED [7]: inactive | Max lowering [8]: inactive | IC50 [2]: Not Active | MEC [3]: inactive

CCCCCCCCCCCCCCC1(C(=O)O)CO1 (configuration not stated) [PALMOXIRATE]
minimal effective concentration [5]: 0.1 µM | minimal effective dose [1]: 5 mg/kg | Max lowering [4]: 53%

CCCCCCCCCCCCCCCCCCC1(C(=O)OC)CO1 (configuration not stated)
minimal effective dose [1]: 10 mg/kg | MEC [3]: inactive | Max lowering [4]: 25%

CCCCCCCCCCCCC1(C(=O)OC)CO1 (configuration not stated)
minimal effective concentration [5]: 1 µM | minimal effective dose [1]: 5 mg/kg | Max lowering [4]: 32% | IC50 ([6]; Rattus norvegicus): 15 µM

CCCCCCCCCCCCCCC1(C(=O)OC)CO1 (configuration not stated) [METHYL PALMOXIRATE]
minimal effective concentration [5]: 0.1 µM | minimal effective dose [1]: 4 mg/kg | Max lowering [11]: 45% | IC50 ([6]; Rattus norvegicus): 2 µM

CCCCCCCCCCCCCCC1(C(=O)NCCO)CO1 (configuration not stated)
minimal effective dose [1]: 100 mg/kg | IC50 [2]: Not Active | MEC [3]: inactive | Max lowering [4]: 33%

CCCCCCCCCCCCCCC1(C(=O)OC)OC1C (configuration not stated)
MED [7]: inactive | Max lowering [8]: inactive | IC50 [2]: Not Active | MEC [3]: inactive

CCCCCCCCCCCCCCC1(C(=O)OCCCC)CO1 (configuration not stated)
minimal effective concentration [5]: 10 µM | minimal effective dose [1]: 1.5 mg/kg | Max lowering [4]: 40% | IC50 ([6]; Rattus norvegicus): 47 µM

CCCCCCCCCCCCCCC1(CCC(=O)OC)CO1 (configuration not stated)
MED [7]: inactive | Max lowering [8]: inactive | IC50 [2]: Not Active | MEC [3]: inactive

CCCCCCCCCCCCCCC1(C(=O)[O-])CO1.[Na+] (configuration not stated)
MEC [5]: 0.2 µM | minimal effective dose [1]: 2.5 mg/kg | Max lowering [12]: 38% | IC50 [6]: 1 µM

CCCCCCCCCCCCCCC1(C(=O)OCC(O)CO)CO1 (configuration not stated)
minimal effective concentration [5]: 10 µM | Max lowering [10]: 31% | minimal effective dose [1]: 5 mg/kg | IC50 ([6]; Rattus norvegicus): 16 µM
